Experimental data reported in ChEMBL document CHEMBL1255501, “Heteroresistance of Cryptococcus gattii to fluconazole” (2010).
The source made the active and inactive calls. The rule behind the calls is not given here.

Columns and labels:
[1] = system: Cryptococcus gattii species complex; assay: Antimicrobial activity against Cryptococcus gattii serotype C isolate H0058-1-818 assessed as heteroresistant isolates at 8 ug/ml; format: functional, Cryptococcus bacillisporus
How it was run: (§1)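 Population analysis: saline cell suspensions (1 × 103 to 4 × 10^3 CFU/ml) plated on plain YPD agar or YPD agar with various fluconazole concentrations; growth recorded after 72 h at 30°C; percentage of resistant subpopulation at each drug level calculated relative to drug-free plate growth.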

[2] = system: Cryptococcus gattii species complex; assay: Antimicrobial activity against Cryptococcus gattii serotype B isolate RB-3 assessed as concentration required for heteroresistance; format: functional, Cryptococcus bacillisporus
[3] = system: Cryptococcus gattii species complex; assay: Antimicrobial activity against Cryptococcus gattii serotype B isolate VPB572-058 assessed as heteroresistant isolates at 16 ug/ml; format: functional, Cryptococcus bacillisporus; how it was run: as §1
[4] = system: Cryptococcus gattii species complex; assay: Antimicrobial activity against Cryptococcus gattii serotype B isolate NIH744 assessed as concentration required for heteroresistance; format: functional, Cryptococcus bacillisporus
How it was run: (§2)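 Fluconazole spot test: 10-fold serial dilutions of each single-colony-purified strain spotted on YPD agar alone and YPD agar with fluconazole at 4 to 128 μg/ml. The level of heteroresistance to fluconazole (LHF) is the lowest drug concentration at which minor resistant subpopulations emerge within the spot.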

[5] = system: Cryptococcus gattii species complex; assay: Antimicrobial activity against Cryptococcus gattii serotype B isolate B5765 assessed as heteroresistant isolates at 2 ug/ml; format: functional, Cryptococcus bacillisporus
How it was run: (§3)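 Population analysis: cells suspended in sterile saline at 1 × 10³ to 4 × 10³ CFU/ml and plated on plain YPD agar or YPD agar with various fluconazole concentrations. Plates incubated at 30°C for 72 h. The resistant subpopulation at each concentration is recorded as a percentage of the population.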

[6] = system: Cryptococcus gattii species complex; assay: Antimicrobial activity against Cryptococcus gattii serotype B isolate NIH184 assessed as heteroresistant isolates at 16 ug/ml; format: functional, Cryptococcus bacillisporus; how it was run: as §3
[7] = system: Cryptococcus gattii species complex; assay: Antimicrobial activity against Cryptococcus gattii serotype B isolate NIH412 assessed as heteroresistant isolates at 2 ug/ml; format: functional, Cryptococcus bacillisporus; how it was run: as §3
[8] = system: Cryptococcus gattii species complex; assay: Antimicrobial activity against Cryptococcus gattii serotype B isolate NIH76 assessed as concentration required for heteroresistance; format: functional, Cryptococcus bacillisporus; how it was run: as §2
[9] = system: Cryptococcus gattii species complex; assay: Antimicrobial activity against Cryptococcus gattii serotype C isolate H0058-1-1941 assessed as concentration required for heteroresistance; format: functional, Cryptococcus bacillisporus
[10] = system: Cryptococcus deuterogattii; assay: Antimicrobial activity against Cryptococcus gattii serotype B isolate NIH444 assessed as concentration required for heteroresistance; format: functional, Cryptococcus bacillisporus; how it was run: as §2
[11] = system: Cryptococcus gattii species complex; assay: Antimicrobial activity against Cryptococcus gattii serotype B isolate NIH535 assessed as heteroresistant isolates at 4 ug/ml; format: functional, Cryptococcus bacillisporus; how it was run: as §3
[12] = system: Cryptococcus gattii species complex; assay: Antimicrobial activity against fluconazole-resistant Cryptococcus gattii serotype B isolate RAM15 at 256 ug/ml; format: functional, organism-based; conditions: Cryptococcus bacillisporus
[13] = system: Cryptococcus deuterogattii; assay: Antimicrobial activity against Cryptococcus gattii serotype B isolate NIH444 assessed as heteroresistant isolates at 8 ug/ml; format: functional, Cryptococcus bacillisporus; how it was run: as §3
[14] = system: Cryptococcus gattii species complex; assay: Antimicrobial activity against Cryptococcus gattii serotype B isolate RB-14 assessed as concentration required for heteroresistance; format: functional, Cryptococcus bacillisporus
[15] = system: Cryptococcus gattii species complex; assay: Antimicrobial activity against Cryptococcus gattii serotype B isolate NIH409 assessed as heteroresistant isolates at 8 ug/ml; format: functional, Cryptococcus bacillisporus; how it was run: as §3
[16] = system: Cryptococcus gattii species complex; assay: Antimicrobial activity against Cryptococcus gattii serotype B isolate NIH412 assessed as concentration required for heteroresistance; format: functional, Cryptococcus bacillisporus; how it was run: as §2
[17] = system: Cryptococcus gattii species complex; assay: Antimicrobial activity against Cryptococcus gattii serotype C isolate NIH298 assessed as heteroresistant isolates at 4 ug/ml; format: functional, Cryptococcus bacillisporus
How it was run: (§4)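 Cell suspensions of 1 × 10^3 to 4 × 10^3 CFU/ml were made in sterile saline and plated on plain YPD agar or YPD agar with various fluconazole concentrations. Plates were incubated at 30°C for 72 h, and the percentage of resistant subpopulation emerging was recorded.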

[18] = system: Cryptococcus gattii species complex; assay: Antimicrobial activity against Cryptococcus gattii serotype C isolate H0058-1-2023 assessed as concentration required for heteroresistance; format: functional, Cryptococcus bacillisporus
[19] = system: Cryptococcus bacillisporus; assay: Antimicrobial activity against Cryptococcus gattii serotype C isolate NIH191 assessed as heteroresistant isolates at 16 ug/ml; format: functional; how it was run: as §1
[20] = system: Cryptococcus gattii species complex; assay: Antimicrobial activity against Cryptococcus gattii serotype C isolate NIH312 assessed as concentration required for heteroresistance; format: functional, Cryptococcus bacillisporus
How it was run: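 […] on YPD agar at 4 to 128 μg/ml. The lowest drug concentration at which minor resistant subpopulations emerged within the patch was scored as the strain's level of heteroresistance.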

[21] = system: Cryptococcus gattii species complex; assay: Antimicrobial activity against Cryptococcus gattii serotype C isolate H0058-1-2023 assessed as heteroresistant isolates at 4 ug/ml; format: functional, Cryptococcus bacillisporus; how it was run: as §1
[22] = system: Cryptococcus bacillisporus; assay: Antimicrobial activity against Cryptococcus gattii serotype C isolate NIH191 assessed as heteroresistant isolates at 8 ug/ml; format: functional; how it was run: as §4
[23] = system: Cryptococcus gattii species complex; assay: Antimicrobial activity against Cryptococcus gattii serotype B isolate NIH200 assessed as heteroresistant isolates at 4 ug/ml; format: functional, Cryptococcus bacillisporus; how it was run: as §3
[24] = system: Cryptococcus gattii species complex; assay: Antimicrobial activity against Cryptococcus gattii serotype B isolate NIH184 assessed as heteroresistant isolates at 4 ug/ml; format: functional, Cryptococcus bacillisporus; how it was run: as §3
[25] = system: Cryptococcus gattii species complex; assay: Antimicrobial activity against Cryptococcus gattii serotype B isolate NIH198 assessed as heteroresistant isolates at 16 ug/ml; format: functional, Cryptococcus bacillisporus; how it was run: as §3
[26] = system: Cryptococcus deuterogattii; assay: Antimicrobial activity against Cryptococcus gattii serotype B isolate NIH444 assessed as heteroresistant isolates at 2 ug/ml; format: functional, Cryptococcus bacillisporus; how it was run: as §3
[27] = system: Cryptococcus gattii species complex; assay: Antimicrobial activity against Cryptococcus gattii serotype C isolate H0058-1-818 assessed as heteroresistant isolates at 2 ug/ml; format: functional, Cryptococcus bacillisporus; how it was run: as §1
[28] = system: Cryptococcus gattii species complex; assay: Antimicrobial activity against Cryptococcus gattii serotype B isolate NIH535 assessed as concentration required for heteroresistance; format: functional, Cryptococcus bacillisporus; how it was run: as §2
[29] = system: Cryptococcus gattii species complex; assay: Antimicrobial activity against Cryptococcus gattii serotype B isolate RB3 assessed as heteroresistant isolates at 4 ug/ml; format: functional, Cryptococcus bacillisporus; how it was run: as §1
[30] = system: Cryptococcus gattii species complex; assay: Antimicrobial activity against Cryptococcus gattii serotype B isolate NIH367 assessed as heteroresistant isolates at 16 ug/ml; format: functional, Cryptococcus bacillisporus; how it was run: as §3
[31] = system: Cryptococcus gattii species complex; assay: Antimicrobial activity against Cryptococcus gattii serotype B isolate NIH198 assessed as heteroresistant isolates at 8 ug/ml; format: functional, Cryptococcus bacillisporus; how it was run: as §3
[32] = system: Cryptococcus gattii species complex; assay: Antimicrobial activity against Cryptococcus gattii serotype C isolate H0058-1-818 assessed as heteroresistant isolates at 32 ug/ml; format: functional, Cryptococcus bacillisporus; how it was run: as §1
[33] = system: Cryptococcus gattii species complex; assay: Antimicrobial activity against Cryptococcus gattii serotype C isolate NIH34 assessed as heteroresistant isolates at 16 ug/ml; format: functional, Cryptococcus bacillisporus; how it was run: as §4
[34] = system: Cryptococcus deuterogattii; assay: Antimicrobial activity against Cryptococcus gattii serotype B isolate NIH444 assessed as heteroresistant isolates at 32 ug/ml; format: functional, Cryptococcus bacillisporus; how it was run: as §3
[35] = system: Cryptococcus gattii species complex; assay: Antimicrobial activity against Cryptococcus gattii serotype C isolate H0058-1-1686 assessed as heteroresistant isolates at 16 ug/ml; format: functional, Cryptococcus bacillisporus; how it was run: as §1
[36] = system: Cryptococcus gattii species complex; assay: Antimicrobial activity against Cryptococcus gattii serotype B isolate B5765 assessed as heteroresistant isolates at 8 ug/ml; format: functional, Cryptococcus bacillisporus; how it was run: as §3
[37] = system: Cryptococcus gattii species complex; assay: Antimicrobial activity against Cryptococcus gattii serotype B isolate NIH189 assessed as concentration required for heteroresistance; format: functional, Cryptococcus bacillisporus; how it was run: as §2
[38] = system: Cryptococcus gattii species complex; assay: Antimicrobial activity against Cryptococcus gattii serotype B isolate RAM15 assessed as heteroresistant isolates at 16 ug/ml; format: functional, Cryptococcus bacillisporus; how it was run: as §1
[39] = system: Cryptococcus gattii species complex; assay: Antimicrobial activity against Cryptococcus gattii serotype C isolate H0058-1-1941 assessed as heteroresistant isolates at 16 ug/ml; format: functional, Cryptococcus bacillisporus; how it was run: as §1
[40] = system: Cryptococcus gattii species complex; assay: Antimicrobial activity against Cryptococcus gattii serotype C isolate NIH113 assessed as heteroresistant isolates at 8 ug/ml; format: functional, Cryptococcus bacillisporus; how it was run: as §1
[41] = system: Cryptococcus gattii species complex; assay: Antimicrobial activity against Cryptococcus gattii serotype B isolate RAM-002 assessed as concentration required for heteroresistance; format: functional, Cryptococcus bacillisporus
[42] = system: Cryptococcus gattii species complex; assay: Antimicrobial activity against Cryptococcus gattii serotype B isolate B4506 assessed as heteroresistant isolates at 2 ug/ml; format: functional, Cryptococcus bacillisporus; how it was run: as §3

`OC(Cn1cncn1)(Cn1cncn1)c1ccc(F)cc1F` [FLUCONAZOLE] gave an Activity [1] of 100%, an Activity [2] of 8 µg/mL and an Activity [3] of 100%. It also gave an Activity [4] of 32 µg/mL, an Activity [5] of 100% and an Activity [6] of 35%. It also gave an Activity [7] of 100%, an Activity [8] of 32 µg/mL and an Activity [9] of 32 µg/mL. The Activity [10] was 32 µg/mL, the Activity [11] was 0.1% and the Activity [12] was “inactive”. The Activity [13] was 100%, the Activity [14] was 32 µg/mL and the Activity [15] was 100%. It also gave an Activity [16] of 4 µg/mL, an Activity [17] of 100% and an Activity [18] of 32 µg/mL. It also gave an Activity [19] of 100%, an Activity [20] of 32 µg/mL and an Activity [21] of 100%. The Activity [22] was 100%, the Activity [23] was 0.1% and the Activity [24] was 100%. The Activity [25] was 1.9%, the Activity [26] was 100% and the Activity [27] was 100%. It also gave an Activity [28] of 4 µg/mL, an Activity [29] of 100% and an Activity [30] of 9%. It also gave an Activity [31] of 100%, an Activity [32] of 16% and an Activity [33] of 0.22%. For the same compound, the Activity [34] was 0.5%, the Activity [35] was 100% and the Activity [36] was 100%. It also gave an Activity [37] of 16 µg/mL, an Activity [38] of 100% and an Activity [39] of 100%. For the same compound, the Activity [40] was 100%, the Activity [41] was 32 µg/mL and the Activity [42] was 100%.
